Converted amounts (≈) assume the structure as drawn. The source made the active and inactive calls. No cut-off for these calls is given here.
Experiments:
[1] = test system: Mycolicibacterium fortuitum; assay: Antimycobacterial activity against Mycobacterium fortuitum ATCC 6841 assessed as visible growth inhibition incubated for 16 to 18 hrs; assay type: functional, organism-based; details: time 16-18 hrs
[2] = test system: Mycobacteroides abscessus; assay: Antimycobacterial activity against Mycobacterium abscessus ATCC 19977 assessed as visible growth inhibition incubated for 16 to 18 hrs; assay type: functional, organism-based; details: time 16-18 hrs
Mycobacteroides chelonae = assay: Antimycobacterial activity against Mycobacterium chelonae ATCC 35752 assessed as visible growth inhibition incubated for 16 to 18 hrs; assay type: functional, organism-based; details: time 16-18 hrs
[3] = test system: Mycobacterium tuberculosis; assay: Antitubercular activity against Mycobacterium tuberculosis H37Rv assessed as bacterial growth inhibition after 7 days by broth microdilution assay; assay type: functional; details: 168 h, dose 0.03-64 µg/ml, time 7 day
Method in brief: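 Compounds were tested in broth microdilution from 64 downward, incubated 37 °C for 7 days, then resazurin (PrestoBlue) added. MIC is the lowest concentration preventing the blue-to-pink change, run in triplicate, reporting the value obtained at least twice of three.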

[4] = Cytotoxicity against African green monkey vero cells assessed as reduction in cell viability measured after 72 hrs by MTT assay; assay type: cell-based; details: chlorocebus sabaeus
Method in brief: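 Vero cells seeded at ~10³ cells/well and grown 24 h at 37 °C, 5% CO₂, then exposed to compound (100 to 5 mg/l) for 72 h. MTT was added […] for 4 h and formazan dissolved in DMSO. CC50 is the lowest concentration giving 50% viability reduction. Doxorubicin was the positive control, run in triplicate.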

[5] = Selectivity index, ratio of CC50 for African green monkey Vero cells to MIC for Antitubercular activity against Mycobacterium tuberculosis H37Rv; assay type: toxicity; details: read-out: Selectivity Index
Method in brief: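 Selectivity index calculated as Vero CC50 (MTT, 72 h) divided by the H37Rv MIC from the resazurin broth microdilution assay.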

Compound	Activity [1]	Activity [2]	Activity (Mycobacteroides chelonae)	MIC [3] [µg/mL]	CC50 at 72 h [4] [µg/mL]	selectivity ratio [5]	MIC90 [3] [µg/mL]
COC(=O)c1cc(-c2cccc(NC(=O)c3ccc(/C=C/C(=O)c4ccccc4O)cc3)c2)on1	inactive	inactive	inactive	16 (≈ 34.2 µM)	–	–	–
COC(=O)c1cc(-c2cccc(NC(=O)c3ccc(/C=C/C(=O)c4ccc(C)c([N+](=O)[O-])c4)cc3)c2)on1	inactive	inactive	inactive	4 (≈ 7.82 µM)	> 80	> 20	–
CCOC(=O)c1cc(-c2cccc(OCc3cccc(C(F)(F)F)c3)c2)on1	–	–	–	0.23 (≈ 0.588 µM)	–	–	–
O=C(/C=C/c1ccc(-n2ccnc2)cc1)c1ccc(OCc2cc(F)ccc2F)cc1	–	–	–	0.78 (≈ 1.87 µM)	–	–	–
CCOC(=O)c1cc(COc2cc(C(F)(F)F)nc3cc(C(F)(F)F)cc(C(F)(F)F)c23)on1	–	–	–	0.39 (≈ 0.776 µM)	–	–	–
COC(=O)c1cc(-c2cccc(NC(=O)c3ccc(/C=C/C(=O)c4cc(F)ccc4F)cc3)c2)on1	inactive	inactive	inactive	1 (≈ 2.05 µM)	> 40	> 40	–
COC(=O)c1cc(-c2cccc(NC(=O)c3ccc(/C=C/C(=O)c4ccccc4)cc3)c2)on1	inactive	inactive	inactive	1 (≈ 2.21 µM)	> 50	> 50	–
CC(C)Cc1ccc(C(=O)/C=C/c2ccc(C(=O)O)cc2)cc1	–	–	–	32 (≈ 104 µM)	< 10	< 10	–
COC(=O)c1cc(-c2cccc(NC(=O)c3ccc(/C=C/C(=O)c4ccc5c(c4)OCO5)cc3)c2)on1	inactive	inactive	inactive	2 (≈ 4.03 µM)	> 40	> 20	–
COC(=O)c1cc(-c2cccc(NC(=O)c3ccc(/C=C/C(=O)c4ccc(C)c(F)c4)cc3)c2)on1	inactive	inactive	inactive	2 (≈ 4.13 µM)	> 50	> 25	–
CCCOc1ccc(C(=O)/C=C/c2ccc(C(=O)O)cc2)cc1	–	–	–	32 (≈ 103 µM)	< 10	< 10	–
COC(=O)c1cc(-c2cccc(NC(=O)/C=C/c3ccc(Cl)cc3)c2)on1	inactive	inactive	inactive	2 (≈ 5.22 µM)	–	–	–
CCOC(=O)c1nnn(-c2cccc(NC(=O)c3ccc(/C=C/C(=O)c4ccc(Cl)cc4)cc3)c2)c1C	–	inactive	–	> 64	–	–	–
COC(=O)c1cc(-c2cccc(NC(=O)c3ccc(/C=C/C(=O)c4ccc(F)cc4)cc3)c2)on1	inactive	inactive	inactive	4 (≈ 8.5 µM)	> 20	> 5	–
COC(=O)c1cc(-c2cccc(NC(=O)c3ccc(/C=C/C(=O)c4cccnc4)cc3)c2)on1	inactive	inactive	inactive	64 (≈ 141 µM)	–	–	–
COC(=O)[C@H](NC(=O)c1cc(COc2ccc3sc(C)nc3c2)on1)c1ccccc1	–	–	–	0.61 (≈ 1.39 µM)	–	–	–
COC(=O)c1cc(-c2cccc(NC(=O)c3ccc(C4OC4C(=O)c4ccc(Cl)cc4)cc3)c2)on1 (stereo not drawn)	inactive	inactive	inactive	4 (≈ 7.95 µM)	> 20	> 5	–
COC(=O)c1cc(-c2cccc(NC(=O)c3ccc(OCc4ccc(Cl)cc4)cc3)c2)on1	inactive	inactive	inactive	1 (≈ 2.16 µM)	> 80	> 80	–

Compound	Activity [1]	Activity [2]	Activity (Mycobacteroides chelonae)	MIC [3] [µg/mL]	CC50 at 72 h [4] [µg/mL]	selectivity ratio [5]	MIC90 [3] [µg/mL]
COc1ccc(OC)c(/C=C/C(=O)c2ccc(Nc3ccnc4cc(Cl)ccc34)cc2)c1	–	–	–	3.12 (≈ 7.01 µM)	–	–	–
COC(=O)c1cc(-c2cccc(NC(=O)c3ccc(/C=C/C(=O)c4ccc(O)cc4)cc3)c2)on1	inactive	inactive	inactive	> 64	–	–	–
COC(=O)c1cc(-c2cccc(NC(=O)c3ccc(/C=C/C(=O)c4cccc([N+](=O)[O-])c4)cc3)c2)on1	inactive	inactive	inactive	2 (≈ 4.02 µM)	> 40	> 20	–
O=C(/C=C/c1c[nH]c2ccccc12)c1cccs1	–	–	–	49.9 (≈ 197 µM)	–	–	–
O=C(O)c1ccc(C(=O)/C=C/c2ccc3ccccc3c2)cc1	–	–	–	0.5 (≈ 1.65 µM)	–	–	–
COC(=O)c1cc(-c2cccc(NC(=O)c3ccc(/C=C/C(=O)c4ccc(OC)cc4)cc3)c2)on1	inactive	inactive	inactive	4 (≈ 8.29 µM)	> 10	> 2.5	–
O=C(/C=C/c1ccc([N+](=O)[O-])o1)c1ccc(N2CCCCC2)cc1	–	–	–	0.06 (≈ 0.184 µM)	–	–	–
COC(=O)c1cc(-c2cccc(NC(=O)c3ccc(/C=C/C(=O)c4ccc(OC)c(OC)c4)cc3)c2)on1	inactive	inactive	inactive	1 (≈ 1.95 µM)	> 50	> 50	–
COC(=O)c1cc(-c2cccc(NC(=O)c3ccc(/C=C/C(=O)c4ccccc4OC)cc3)c2)on1	inactive	inactive	inactive	1 (≈ 2.07 µM)	> 40	> 40	–
COC(=O)c1cc(-c2cccc(NC(=O)c3ccc(/C=C/C(=O)c4ccccc4Br)cc3)c2)on1	inactive	inactive	inactive	1 (≈ 1.88 µM)	> 40	> 40	–
COC(=O)c1cc(-c2cccc(NC(=O)c3ccc(/C=C/C(=O)c4cccs4)cc3)c2)on1	inactive	inactive	inactive	32 (≈ 69.8 µM)	–	–	–
COC(=O)c1cc(-c2cccc(NC(=O)c3ccc(/C=C/C(=O)c4ccc(Br)cc4)cc3)c2)on1	inactive	inactive	inactive	1 (≈ 1.88 µM)	> 20	> 2	–
O=C(O)c1ccc(/C=C/C(=O)c2ccc(Cl)cc2)cc1	–	–	–	4 (≈ 14 µM)	< 10	< 10	–
COC(=O)c1cc(-c2cccc(NC(=O)c3ccc(/C=C/C(=O)c4cccc(F)c4)cc3)c2)on1	inactive	inactive	inactive	2 (≈ 4.25 µM)	> 40	> 20	–
COC(=O)c1cc(-c2cccc(NC(=O)c3ccc(/C=C/C(=O)c4cccc(OC)c4)cc3)c2)on1	inactive	inactive	inactive	2 (≈ 4.15 µM)	> 100	> 50	–
COC(=O)c1cc(-c2cccc(NC(=O)c3ccc(/C=C/C(=O)c4cccc(C(F)(F)F)c4)cc3)c2)on1	inactive	inactive	inactive	1 (≈ 1.92 µM)	> 20	> 20	–
Cc1ccc(Nc2nc(-c3cc(C(=O)Nc4ccccn4)no3)c(C)s2)cc1	–	–	–	–	–	–	0.06 (≈ 0.153 µM)
CCOC(=O)c1cc(-c2cccc(NC(=O)c3cccc(C(F)(F)F)c3)c2)on1	–	–	–	64 (≈ 158 µM)	–	–	–
